# High-throughput results from PubChem BioAssay.
# An excerpt weighted towards active compounds, which were near 2.1% of everything screened.
# PP1 counter – blocks human PP1-alpha phosphatase, a PP5 counter-screen. P62136. purified PP1alpha, OMFP fluorescence. inhibition, % at 6.7 µM. hit rate 0.9% among 320,000;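 active = inhibition above the mean inhibition of all tested compounds plus 3 SD, computed separately for each screening campaign, cut at about 15% in these data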
# Target sequence (P62136 whole entry, looked up): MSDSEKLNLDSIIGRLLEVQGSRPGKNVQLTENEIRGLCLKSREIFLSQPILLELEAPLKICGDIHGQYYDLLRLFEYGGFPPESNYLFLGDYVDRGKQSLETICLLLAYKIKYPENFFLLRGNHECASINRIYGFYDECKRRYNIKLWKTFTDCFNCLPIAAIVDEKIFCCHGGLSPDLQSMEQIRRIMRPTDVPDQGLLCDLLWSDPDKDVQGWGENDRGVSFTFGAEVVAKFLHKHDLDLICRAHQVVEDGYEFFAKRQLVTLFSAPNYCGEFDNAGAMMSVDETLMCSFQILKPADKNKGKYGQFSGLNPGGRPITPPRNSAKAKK
# PP5 primary – PP5 (human) phosphatase inhibition; purified PP5c, OMFP substrate fluorescence; P53041; AID 1987; hit rate 0.18% among 320,000; inhibition, % at 6.7 µM;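 active = inhibition above the campaign's mean inhibition across all tested compounds plus 3 SD, cut at about 9.5% in these data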;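 also: 0% = DMSO only and 100% = 100 µM cantharidin control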
# Apaf1 inhib – inhibitors of human Apaf-1 apoptosome; O14727; reconstituted apoptosome caspase-3 activity, DEVD-Rh110 fluorescence; inhibition, % at 20 µM; hit rate 0.71% among 330,000; AID 489030; active = inhibition of at least 40% at 20 µM;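 also: plate controls were DMSO wells for no effect and DEVD-CHO caspase inhibitor wells for full effect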
#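 Material: biochemical Apaf-1 apoptosome reconstitution. Medium: Hepes buffer, pH 7.5. Also added: cytochrome c activation, bis-DEVD rhodamine 110 substrate. Timing: 30 min compound preincubation, 50 min activation, room temperature. Measured by: rhodamine 110 fluorescence at Ex 480/Em 540 nm.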
# GSTO1 inh – blocks human GSTO1 in RBBP9 counter-screen; P78417; recombinant GSTO1, activity-based probe fluorescence polarization; inhibition, % at 5.96 µM; hit rate 1.1% among 300,000;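 active = inhibition above the campaign mean inhibition plus 3 SD, cut at about 35% in these data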;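 also: 0% = GSTO1-1 with DMSO and 100% = wells lacking GSTO1-1 enzyme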
# Target sequence (P78417 whole entry, looked up): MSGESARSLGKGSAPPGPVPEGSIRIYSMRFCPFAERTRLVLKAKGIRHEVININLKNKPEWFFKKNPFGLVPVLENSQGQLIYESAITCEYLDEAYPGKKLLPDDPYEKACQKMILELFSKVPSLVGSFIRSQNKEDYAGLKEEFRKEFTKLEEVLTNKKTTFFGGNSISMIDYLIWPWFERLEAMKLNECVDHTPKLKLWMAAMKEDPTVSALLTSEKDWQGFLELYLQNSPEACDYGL
# TDP2 inh – TDP2 (human) inhibition, absorbance primary screen | O95551 | recombinant TDP2, T5PNP hydrolysis, p-nitrophenol absorbance 415 nm | inhibition, % at 12.8 µM | hit rate 0.34% among 370,000;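 active = inhibition above the mean of all tested compounds plus 3 SD, set per campaign, cut at about 25% in these data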;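 also: 0% = DMSO with enzyme and 100% = buffer with substrate but no TDP2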
#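 Assay system: recombinant human TDP2 / Reagent: T5PNP substrate at 5 mM, a TopII-DNA adduct mimic / Measured by: epi absorbance from released p-nitrophenol / Evaluation: % inhibition relative to enzyme-containing and enzyme-free wells / Control set: enzyme-free and DMSO wells / Replicates: each compound tested once, singlicate / Schedule: enzyme reaction with compound for 2 h at 37 °C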
# PP1 confirm – human PP1 phosphatase inhibition, confirmation; shares compounds with PP1 counter; purified PP1alpha, OMFP substrate fluorescence; inhibition, % at 6.7 µM; hit rate 52% among 1,900; AID 2358;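 active = mean PP1 inhibition above a set limit taken from the earlier primary screen, cut at about 15% in these data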
# PP5 inh counter – PP5 phosphatase inhibition, counter-screen for PP1 inhibitors | shares compounds with PP1 counter | purified PP5c, OMFP fluorescence | inhibition, % at 6.7 µM | hit rate 4% among 1,900 | AID 2360;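 active = mean PP5 inhibition over triplicate wells above about 9.5% taken from the earlier PP1 screen, limit read from the data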
# Active calls of the source: *; x = no result shown.
SMILES,PP1 counter,PP5 primary,Apaf1 inhib,GSTO1 inh,TDP2 inh,PP1 confirm,PP5 inh counter
CCn1c(=O)c(C(=O)NNC(=O)c2ccccc2Br)c(O)c2ccccc21,22*,-1,3,2,-4,12,-4
C(=N\Nc1nc2ccccc2s1)/c1cccs1,7,2,13,0,-1,x,x
CCn1cc(C(=O)O)c(=O)c2cc(F)c(N3CCN(C(=O)Nc4ccccc4)CC3)cc21,18*,1,-11,9,4,12,-2
O=C(CCCN1C(=O)/C(=C/c2ccccc2Cl)SC1=S)NNC(=O)c1ccncc1,6,0,8,4,19,x,x
CCOC(=O)c1cc(-c2cccs2)nc2c1c(C)nn2-c1ccccn1,23*,1,31,-18,18,25*,-2
CCOC(=O)c1cn(Cc2ccccc2)c(C(=O)OC(C)(C)C)c1O,22*,3,17,4,-15,36*,-4
O=C(C(=O)N1CCN(C(=O)c2cccs2)CC1)c1cccc(C(F)(F)F)c1,x,x,x,x,4,x,x
O=S(=O)(c1ccc(Cl)cc1)N1CCN(Cc2ccc(O)c3ncccc23)CC1,18*,3,24,0,9,24*,-2
CCCn1c(CN2CCN(C(=O)OCC)CC2)nc2c1c(=O)n(C)c(=O)n2C,55*,4,-4,-3,-6,-5,-3
CC(=O)Nc1sc2c(c1-c1nc3ccccc3s1)CNC2,x,x,x,x,2,x,x
Cc1cc(N2CCN(CC(C)(C)O)C[C@H]2C)ccc1N1CCN(CC(C)(C)O)[C@@H](C)C1,x,x,x,x,-5,x,x
C#CCC1c2ccccc2CCN1CC=C (centres undefined),x,x,x,x,2,x,x
CC(=O)NCCC(=O)NCc1ccc(F)cc1,19*,-1,0,-6,-5,-6,-7
O=C(O)c1cccc(NS(=O)(=O)c2ccc3nnn(O)c3c2)c1,-1,2,3,-2,-2,x,x
Cc1ccc(O)c(N)c1,-4,1,1,x,x,x,x
CCOC(=O)C1=C(c2ccccc2)NC(=O)NC1c1cc(Cl)c(O)c(OC)c1 (centres undefined),0,-2,2,-5,2,x,x
COC(=O)[C@]12C[C@H](CC(=O)NCC34CC5CC(CC(C5)C3)C4)C(=O)N(Cc3ccco3)C1=C[C@H](C(C)C)O[C@@H]2C1CC1,x,x,x,x,-7,x,x
COc1ccc(C2CCC3(CCC(=O)N3CCOC(=O)NCc3ccc(Cl)cc3)CC2)cc1 (centres undefined),x,x,x,x,4,x,x
Oc1ccccc1C(Nc1nccs1)c1ccc2cccnc2c1O (centres undefined),23*,-3,-3,-37,-17,20*,-1
COc1ccc(Sc2ccccc2CN(C)C)cc1OC,-7,-1,5,10,-3,x,x
C#CCOCCOCCOCCNc1nc(N2CCN(C(=O)C(Cc3ccc(O)cc3)n3cc(C(N)CC(C)C)nn3)CC2)nc(N2CCN(C(=O)C(Cc3cc4ccccc4[nH]3)n3cc(C(N)C(C)CC)nn3)CC2)n1 (centres undefined),20*,3,20,-1,x,-24,-4
COc1ccc2c(c1)c(=O)c(C(=O)c1ccccc1)cn2Cc1ccccc1,0,1,10,-1,-5,x,x
CCc1nnc(NC(=O)c2ccc(S(=O)(=O)N3CCCc4ccccc43)cc2)o1,35*,1,2,-8,-2,28*,2
Cc1[nH]c(=O)[nH]c(=O)c1CSc1nnc(CCCCCNC(=O)OC(C)(C)C)o1,23*,1,-3,0,-6,-3,-3
CC(C)[C@H](NC(=O)c1ccccc1Cl)C(=O)Nc1nc(-c2ccccn2)cs1,18*,3,6,16,-11,27*,0
SMILES,PP1 counter,PP5 primary,Apaf1 inhib,GSTO1 inh,TDP2 inh,PP1 confirm,PP5 inh counter
CC(=O)N1N=C(c2ccccc2OC(=O)/C=C/c2ccccc2)CC1c1ccccc1 (centres undefined),21*,2,14,-15,-1,0,0
CC1=CC(=O)C(C(C)C)=C/C1=N\OS(=O)(=O)c1ccc(F)cc1,x,x,x,x,2,x,x
CC1=CC(=O)c2c(O)ccc(O)c2C1=O,28*,3,x,69*,x,2,28*
O=C1/C(=C\c2cccnc2)Sc2ccccc21,19*,3,19,22,-1,16*,-3
C#CCOCCOCCOCCNc1nc(N2CCN(C(=O)CCCCCCCCCCNC(=O)[C@H](CCCCN)n3cc(CCO)nn3)CC2)nc(N2CCN(C(=O)CCCCCCCCCCNC(=O)[C@H](CCCCN)n3cc(C[C@@H](C)CC)nn3)CC2)n1,41*,5,68*,3,x,13,0
CCOC(=O)c1ccc(NC(=O)COc2ccc(-n3cnnn3)cc2)cc1,20*,1,4,2,-10,5,-6
O=C(Nc1nnc(C2CC2)o1)c1ccc(S(=O)(=O)N2CCc3ccccc3C2)cc1,30*,-2,9,-7,6,31*,-1
COc1ccc(CN2C=C3C(=O)C(C)(OC(=O)C4CCCC4)C(=O)C=C3C=C2c2ccsc2)cc1 (centres undefined),14,7,20,33,5,x,x
Cc1ccc(CSc2nnc(C)c(=O)n2N)cc1,-1,0,2,-3,-16,x,x
Cc1cc(C)c(C(=O)OCc2csc(CC(=O)Nc3ccccc3C)n2)c(C)c1,20*,4,25,0,8,1,0
Cc1cc(NC(c2ccc(Cl)cc2)c2ccc3cccnc3c2O)no1 (centres undefined),22*,5,-3,-39,-11,15*,-2
c1nc2nc3c(c(N4CCCC4)n2n1)CCCC3,x,x,x,x,-5,x,x
C[C@H]1[C@@H](OC(=O)Nc2ccc(Br)cc2)CC[C@@]23CCCN2C(=O)CCC[C@@H]13,x,x,x,x,-7,x,x
C[C@H]1COc2cc(Br)ccc2S(=O)(=O)N1Cc1cn(CCC2OCCCO2)nn1,x,x,x,x,0,x,x
CS(=O)(=O)Nc1cccc(NC(=O)c2cccc3c(-c4ccc(F)c(F)c4)coc23)c1,x,x,x,x,-2,x,x
Cn1c(=O)cc(Nc2ccccc2)[nH]c1=O,-4,1,3,12,-1,x,x
CCCCC(=O)NC(c1cccs1)c1cc(Cl)c2cccnc2c1O (centres undefined),20*,-1,8,-37,-6,24*,-4
Cc1ccccc1NNC(=O)C(=O)NNc1ccccc1C,-3,2,-15,6,16,x,x
CCOC(=O)c1cc(-c2csc(-c3ccc(C(F)(F)F)cc3)n2)on1,-1,0,4,5,-15,x,x
